{
  "source": "ChEMBL document CHEMBL3259707",
  "about": "“Design and synthesis of human ABCB1 (P-glycoprotein) inhibitors by peptide coupling of diverse chemical scaffolds on carboxyl and amino termini of (S)-valine-derived thiazole amino acid” (J Med Chem, 2014)",
  "key": {"[1]": {"target": "T1, ATP-dependent translocase ABCB1 (Homo sapiens, UniProt P08183)", "T1 sequence (P08183 whole entry)": "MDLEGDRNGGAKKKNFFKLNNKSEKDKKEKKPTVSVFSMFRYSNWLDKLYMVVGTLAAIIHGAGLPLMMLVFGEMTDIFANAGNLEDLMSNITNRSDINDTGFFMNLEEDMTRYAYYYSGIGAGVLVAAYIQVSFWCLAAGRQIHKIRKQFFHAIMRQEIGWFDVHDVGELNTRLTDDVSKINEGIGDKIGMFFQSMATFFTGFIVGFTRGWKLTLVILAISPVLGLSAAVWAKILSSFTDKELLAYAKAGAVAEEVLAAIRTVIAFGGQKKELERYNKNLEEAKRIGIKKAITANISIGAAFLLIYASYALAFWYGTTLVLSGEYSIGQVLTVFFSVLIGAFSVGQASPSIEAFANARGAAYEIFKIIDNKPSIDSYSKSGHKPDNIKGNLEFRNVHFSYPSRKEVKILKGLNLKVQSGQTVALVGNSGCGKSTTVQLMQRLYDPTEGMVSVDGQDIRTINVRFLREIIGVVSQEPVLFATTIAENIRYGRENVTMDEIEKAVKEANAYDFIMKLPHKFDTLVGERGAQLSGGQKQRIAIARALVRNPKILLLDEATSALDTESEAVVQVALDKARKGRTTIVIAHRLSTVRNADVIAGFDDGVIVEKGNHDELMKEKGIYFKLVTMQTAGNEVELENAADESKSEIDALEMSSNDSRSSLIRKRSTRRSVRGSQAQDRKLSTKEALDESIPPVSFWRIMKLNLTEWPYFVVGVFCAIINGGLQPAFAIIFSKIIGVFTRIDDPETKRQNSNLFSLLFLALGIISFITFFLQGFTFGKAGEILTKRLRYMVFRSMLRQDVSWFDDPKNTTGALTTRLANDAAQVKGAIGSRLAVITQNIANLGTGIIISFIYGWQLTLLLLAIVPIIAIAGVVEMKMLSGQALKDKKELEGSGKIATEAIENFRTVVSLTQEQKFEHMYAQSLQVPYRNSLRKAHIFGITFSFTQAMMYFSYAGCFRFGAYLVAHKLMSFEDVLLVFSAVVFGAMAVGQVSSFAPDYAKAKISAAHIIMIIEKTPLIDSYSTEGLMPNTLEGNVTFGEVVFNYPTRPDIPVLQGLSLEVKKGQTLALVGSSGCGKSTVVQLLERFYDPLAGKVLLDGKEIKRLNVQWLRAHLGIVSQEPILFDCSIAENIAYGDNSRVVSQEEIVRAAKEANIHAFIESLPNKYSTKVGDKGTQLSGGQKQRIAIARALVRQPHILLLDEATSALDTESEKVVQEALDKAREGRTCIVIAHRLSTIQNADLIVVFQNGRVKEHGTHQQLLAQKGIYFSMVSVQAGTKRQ", "assay": "Stimulation of ATPase activity of ABCB1 (unknown origin) expressed in High Five insect cell membrane assessed as ATP hydrolysis", "summary_of_the_method": "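Vanadate-sensitive ATPase of P-gp in crude High Five membranes (10 μg protein/100 μL). Compound 0–10 μM, with and without 0.3 mM sodium orthovanadate, in ATPase assay buffer. […] Three independent experiments in duplicate, mean ± SEM.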"}, "[2]": {"target": "T1, ATP-dependent translocase ABCB1", "assay": "Stimulation of ATPase activity of ABCB1 (unknown origin) expressed in High Five insect cell membrane assessed as ATP hydrolysis at 0.5 to 2.5 uM relative to control"}, "[3]": {"target": "T1, ATP-dependent translocase ABCB1", "assay": "Inhibition of human wild type P-gp expressed in BacMam virus infected human HeLa cells assessed as calcein-AM accumulation after 10 mins by flow cytometry", "type": "cell-based", "summary_of_the_method": "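HeLa cells transduced with BacMam WT-P-gp (10–15 particles/cell); 10 mM butyric acid added after 3–4 h, grown overnight at 37 °C. Trypsinized cells exposed to compound, then 0.5 μM calcein-AM for 10 min at 37 °C in the dark. […] Two independent experiments in triplicate, ± SD.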"}, "[4]": {"assay": "Cytotoxicity against human SW620 cells assessed as cell survival at 10 uM by MTT assay", "type": "cell-based, SW-620", "details": "read-out: Activity", "summary_of_the_method": "(§1)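 Cells seeded at 5000–6000 per well in triplicate, attached 24 h at 37 °C, 5% CO2, then exposed to compound for 72 h. MTT (4 mg/mL) added for 4 h, formazan dissolved in DMSO, absorbance read at 570 nm. Four independent experiments. HEK/ABCB1 and HEK293 kept in DMEM with G418 (2 mg/mL). All lines drug-free for over 2 weeks beforehand.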"}, "[5]": {"target": "T1, ATP-dependent translocase ABCB1", "assay": "Displacement of […] from ABCB1 (unknown origin) expressed in High Five insect cell membrane preincubated for 10 mins by autoradiography", "summary_of_the_method": "(§2)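 Compound 0–20 μM, 10 min at 37 °C. Then [125I]-IAAP (2200 Ci/mmol; 4–6 nM) added for 5 min under minimal light. UV 365 nm for 10 min, labeling read by autoradiography. Two independent experiments; curve fitted by one-phase decay.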"}, "[6]": {"assay": "Cytotoxicity against human SW620/Ad300 cells overexpressing ABCB1 assessed as cell survival at 10 uM by MTT assay", "type": "ADME, cell-based, SW-620", "details": "SW620/Ad300 cells that overexpress ABCB1, read-out: Activity", "summary_of_the_method": "as §1"}, "[7]": {"assay": "Cytotoxicity against human HEK293 cells overexpressing human ABCB1 assessed as cell survival at 10 uM by MTT assay", "type": "ADME, cell-based", "details": "HEK293 cells that overexpress human ABCB1, read-out: Activity", "summary_of_the_method": "as §1"}, "[8]": {"assay": "Cytotoxicity against human HEK293 cells assessed as cell survival at 10 uM by MTT assay", "type": "cell-based", "details": "read-out: Activity", "summary_of_the_method": "as §1"}, "[9]": {"assay": "Retention time of the compound by HPLC analysis", "type": "physicochemical", "summary_of_the_method": "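Reverse-phase C18 HPLC, isocratic acetonitrile/water 60:40, 1.0 mL/min, UV 254 nm; purity from major-peak area.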"}, "[10]": {"assay": "Retardation factor of the compound using EtOAc-n-hexane at ratio of 3:2 by thin layer chromatography", "type": "physicochemical"}, "[11]": {"target": "T1, ATP-dependent translocase ABCB1", "assay": "Reversal of Pgp-1-mediated multidrug resistance in human SW620 cells assessed as potentiation of paclitaxel cytotoxicity at 3 uM treated for 2 hrs prior to paclitaxel challenge measured after 72 hrs by MTT assay relative to paclitaxel alone-treated control", "type": "cell-based", "details": "sw-620, 72 h", "summary_of_the_method": "(§3)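 MTT reversal assay. Cells seeded 5000–6000/well and attached 24 h; modulator added 2 h before graded paclitaxel; 72 h at 37 °C; MTT 4 h, DMSO solubilisation, A570. Paclitaxel IC50 taken from killing curves. Fold-resistance = paclitaxel IC50 (± modulator) ÷ paclitaxel IC50 in parental SW620 or HEK293. Four independent experiments in triplicate, mean ± SEM. Cells drug-free >2 weeks beforehand.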"}, "[12]": {"target": "T1, ATP-dependent translocase ABCB1", "assay": "Stimulation of ATPase activity of ABCB1 (unknown origin) expressed in High Five insect cell membrane assessed as ATP hydrolysis at >2.5 uM relative to control"}, "[13]": {"target": "T1, ATP-dependent translocase ABCB1", "assay": "Displacement of […] from ABCB1 (unknown origin) expressed in High Five insect cell membrane at >5 uM preincubated for 10 mins by autoradiography", "summary_of_the_method": "as §2"}, "[14]": {"target": "T1, ATP-dependent translocase ABCB1", "assay": "Reversal of Pgp-1-mediated multidrug resistance in human SW620 cells assessed as potentiation of paclitaxel cytotoxicity at 1 uM treated for 2 hrs prior to paclitaxel challenge measured after 72 hrs by MTT assay relative to paclitaxel alone-treated control", "type": "cell-based", "details": "sw-620, 72 h", "summary_of_the_method": "as §3"}, "[15]": {"target": "T1, ATP-dependent translocase ABCB1", "assay": "Reversal of Pgp-1-mediated multidrug resistance in human SW620/Ad300 cells overexpressing ABCB1 assessed as potentiation of paclitaxel cytotoxicity at 1 uM treated for 2 hrs prior to paclitaxel challenge measured after 72 hrs by MTT assay relative to paclitaxel alone-treated control", "type": "cell-based", "details": "sw-620, 72 h", "summary_of_the_method": "as §3"}, "[16]": {"target": "T1, ATP-dependent translocase ABCB1", "assay": "Reversal of Pgp-1-mediated multidrug resistance in human HEK293 cells overexpressing human ABCB1 assessed as potentiation of paclitaxel cytotoxicity at 1 uM treated for 2 hrs prior to paclitaxel challenge measured after 72 hrs by MTT assay relative to paclitaxel alone-treated control", "type": "cell-based", "details": "hek293, 72 h", "summary_of_the_method": "as §3"}, "[17]": {"target": "T1, ATP-dependent translocase ABCB1", "assay": "Reversal of Pgp-1-mediated multidrug resistance in human HEK293 cells assessed as potentiation of paclitaxel cytotoxicity at 1 uM treated for 2 hrs prior to paclitaxel challenge measured after 72 hrs by MTT assay relative to paclitaxel alone-treated control", "type": "cell-based", "details": "hek293, 72 h", "summary_of_the_method": "as §3"}, "[18]": {"target": "T1, ATP-dependent translocase ABCB1", "assay": "Reversal of Pgp-1-mediated multidrug resistance in human SW620 cells assessed as potentiation of paclitaxel cytotoxicity at 10 uM treated for 2 hrs prior to paclitaxel challenge measured after 72 hrs by MTT assay relative to paclitaxel alone-treated control", "type": "cell-based", "details": "sw-620, 72 h", "summary_of_the_method": "(§4)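 Cells seeded at 5000–6000/well, attached 24 h at 37 °C, 5% CO2, then preincubated 2 h ± reversal agent before paclitaxel dilutions; after 72 h, MTT (4 mg/mL) 4 h, formazan dissolved in DMSO, absorbance 570 nm. Paclitaxel IC50 from killing curves; fold-resistance = IC50 divided by parental paclitaxel IC50. Four independent experiments in triplicate. HEK lines kept with G418 (2 mg/mL).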"}, "[19]": {"target": "T1, ATP-dependent translocase ABCB1", "assay": "Reversal of Pgp-1-mediated multidrug resistance in human SW620/Ad300 cells overexpressing ABCB1 assessed as potentiation of paclitaxel cytotoxicity at 3 uM treated for 2 hrs prior to paclitaxel challenge measured after 72 hrs by MTT assay relative to paclitaxel alone-treated control", "type": "cell-based", "details": "sw-620, 72 h", "summary_of_the_method": "as §3"}, "[20]": {"target": "T1, ATP-dependent translocase ABCB1", "assay": "Reversal of Pgp-1-mediated multidrug resistance in human HEK293 cells assessed as potentiation of paclitaxel cytotoxicity at 10 uM treated for 2 hrs prior to paclitaxel challenge measured after 72 hrs by MTT assay relative to paclitaxel alone-treated control", "type": "cell-based", "details": "hek293, 72 h", "summary_of_the_method": "as §4"}, "[21]": {"target": "T1, ATP-dependent translocase ABCB1", "assay": "Reversal of Pgp-1-mediated multidrug resistance in human HEK293 cells overexpressing human ABCB1 assessed as potentiation of paclitaxel cytotoxicity at 10 uM treated for 2 hrs prior to paclitaxel challenge measured after 72 hrs by MTT assay relative to paclitaxel alone-treated control", "type": "cell-based", "details": "hek293, 72 h", "summary_of_the_method": "as §4"}, "[22]": {"target": "T1, ATP-dependent translocase ABCB1", "assay": "Reversal of Pgp-1-mediated multidrug resistance in human SW620/Ad300 cells overexpressing ABCB1 assessed as potentiation of paclitaxel cytotoxicity at 10 uM treated for 2 hrs prior to paclitaxel challenge measured after 72 hrs by MTT assay relative to paclitaxel alone-treated control", "type": "cell-based", "details": "sw-620, 72 h", "summary_of_the_method": "as §4"}, "[23]": {"target": "T1, ATP-dependent translocase ABCB1", "assay": "Reversal of Pgp-1-mediated multidrug resistance in human HEK293 cells overexpressing human ABCB1 assessed as potentiation of paclitaxel cytotoxicity at 3 uM treated for 2 hrs prior to paclitaxel challenge measured after 72 hrs by MTT assay relative to paclitaxel alone-treated control", "type": "cell-based", "details": "hek293, 72 h", "summary_of_the_method": "as §3"}, "[24]": {"target": "T1, ATP-dependent translocase ABCB1", "assay": "Reversal of Pgp-1-mediated multidrug resistance in human HEK293 cells assessed as potentiation of paclitaxel cytotoxicity at 3 uM treated for 2 hrs prior to paclitaxel challenge measured after 72 hrs by MTT assay relative to paclitaxel alone-treated control", "type": "cell-based", "details": "hek293, 72 h", "summary_of_the_method": "as §3"}},
  "note": "pEC50, pIC50: −log10 of the molar value.",
  "data": [
    {"smiles": "COc1cc(C(=O)N[C@H](c2nc(C(=O)Nc3ccccc3C(=O)c3ccccc3)cs2)C(C)C)cc(OC)c1OC", "values": [
      {"measurement": "pEC50", "setting": "[1]", "result": 7.57},
      {"measurement": "Activity", "setting": "[1]; human", "result": "Dose-dependent effect"},
      {"measurement": "Ratio", "setting": "[2]", "result": 2},
      {"measurement": "pIC50", "setting": "[3]", "result": 6.00},
      {"measurement": "inhibition (INH)", "setting": "[3]; human, hela, 10 min", "result": "Dose-dependent effect"},
      {"measurement": "viability at 10 µM", "setting": "[4]", "result": "> 85", "unit": "%"},
      {"measurement": "inhibition (INH)", "setting": "[5]", "result": "Dose-dependent effect"},
      {"measurement": "viability at 10 µM", "setting": "[6]", "result": "> 85", "unit": "%"},
      {"measurement": "viability at 10 µM", "setting": "[7]", "result": "> 85", "unit": "%"},
      {"measurement": "viability at 10 µM", "setting": "[8]", "result": "> 85", "unit": "%"},
      {"measurement": "Retention_time", "setting": "[9]", "result": 9.4, "unit": "min"},
      {"measurement": "Rf", "setting": "[10]", "result": 0.45},
      {"measurement": "Ratio", "setting": "[11]", "result": 1},
      {"measurement": "Ratio", "setting": "[12]", "result": 1.8},
      {"measurement": "pIC50", "setting": "[13]", "result": 6.14},
      {"measurement": "inhibition (INH)", "setting": "[13]; human", "result": 90, "unit": "%"},
      {"measurement": "Ratio", "setting": "[14]", "result": 1.2},
      {"measurement": "Ratio", "setting": "[15]", "result": 31},
      {"measurement": "Ratio", "setting": "[16]", "result": 12.9},
      {"measurement": "Ratio", "setting": "[17]", "result": 1},
      {"measurement": "Ratio", "setting": "[18]", "result": 1},
      {"measurement": "Ratio", "setting": "[19]", "result": 8.5},
      {"measurement": "Ratio", "setting": "[20]", "result": 1},
      {"measurement": "Ratio", "setting": "[21]", "result": 2},
      {"measurement": "Ratio", "setting": "[22]", "result": 1.8},
      {"measurement": "Ratio", "setting": "[23]", "result": 3.1},
      {"measurement": "Ratio", "setting": "[24]", "result": 1}
    ]}
  ]
}
